Test [1] has as its system Candida albicans. Briefly: Antifungal activity against Candida albicans MTCC 227 by conventional broth microdilution method. The test is classed as functional. The procedure, abridged:
(§1)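 Tube broth microdilution. Compounds were diluted in DMSO from a 2000 μg/mL stock. The primary screen used 500, 250 and 200 μg/mL, and actives were retested at 100, 62.5, 50 and 25 μg/mL. Tubes were incubated overnight. MIC was the lowest concentration with no visible growth (at least 99% inhibition). Clear tubes were subcultured overnight at 37 °C.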
(Broth dilution looks for growth in wells or tubes with falling amounts of substance.)

For test [2], the system named is Aspergillus niger. Description: Antifungal activity against Aspergillus niger MTCC 282 by conventional broth microdilution method. The test is classed as functional. The procedure, abridged:
as §1

The subject of test [3] is Aspergillus clavatus. Description: Antifungal activity against Aspergillus clavatus MTCC 1323 by conventional broth microdilution method. Type of test: functional. The gist of the method:
as §1

The test system of test [4] is HeLa. Description: Cytotoxicity against human HeLa cells after 24 hrs by MTT assay. Type of test: cell-based. The procedure, abridged: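 HeLa cells were grown in MEM with 10% FBS, 1% glutamine and gentamicin under humidified 5% CO2. 1.0 × 10^4 cells were exposed to 1–100 μM compound (0.1% DMSO in medium) for 24 h at 37 °C. MTT at 1 mg/mL was added for 5 h at 37 °C, formazan was dissolved in DMSO, and A540 was read. Run in triplicate; IC50 reported.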
A general note: Tetrazolium assays rely on reduction of a dye to a coloured formazan, in cell work by metabolically active cells.

Test [5] has as its system Staphylococcus aureus. Briefly: Ratio of chloramphenicol MIC to compound MIC for Staphylococcus aureus MTCC 96. Type of test: functional.
Test [6] deals with Escherichia coli. Briefly: Antibacterial activity against Escherichia coli MTCC 443 by conventional broth microdilution method. The test is classed as functional. The gist of the method: as §1
The subject of test [7] is Streptococcus pyogenes. Description: Antibacterial activity against Streptococcus pyogenes MTCC 442 by conventional broth microdilution method. Type of test: functional. The gist of the method:
as §1

Test [8] has as its system Pseudomonas aeruginosa. Description: Antibacterial activity against Pseudomonas aeruginosa MTCC 1688 by conventional broth microdilution method. Type of test: functional. The gist of the method: as §1
For test [9], the system named is Streptococcus pyogenes. Briefly: Ratio of chloramphenicol MIC to compound MIC for Streptococcus pyogenes MTCC 442. The test is classed as functional.
Test [10] relates to Pseudomonas aeruginosa. Description: Ratio of chloramphenicol MIC to compound MIC for Pseudomonas aeruginosa MTCC 1688. The test is classed as functional.
The test system of test [11] is Escherichia coli. Briefly: Ratio of chloramphenicol MIC to compound MIC for Escherichia coli MTCC 443. Type of test: functional.
The subject of test [12] is Staphylococcus aureus. Description: Antibacterial activity against Staphylococcus aureus MTCC 96 by conventional broth microdilution method. Type of test: functional. The gist of the method:
as §1

Test [13] relates to Candida albicans. Description: Ratio of ketoconazole MIC to compound MIC for Candida albicans MTCC 227. The test is classed as functional.
The test system of test [14] is Aspergillus niger. Description: Ratio of ketoconazole MIC to compound MIC for Aspergillus niger MTCC 282. The test is classed as functional.

Structures are written as SMILES. Values after ≈ are worked out from the molar mass of the structure shown.

For the molecule `CC(=O)N1CCN(c2ccc(OCC3COC(Cn4ccnc4)(c4ccc(Cl)cc4Cl)O3)cc2)CC1` (stereo unspecified) [KETOCONAZOLE], the minimum inhibitory concentration (MIC) in test [1], in test [2] and in [3] was 50 µg/mL (≈ 94.1 µM) each time.

Regarding `CC(=O)Nc1nc(C)c(-c2nn(CNc3ccc(F)cc3)c(=S)o2)s1`, in test [4], the 50% inhibitory concentration (IC50) (in general, the concentration that inhibits the measured activity by half) is > 100 µM. Besides, the Ratio came out at 4 in [5], 2 in test [9], 4 in [10] and 4 in test [11]. The MIC (commonly the smallest concentration in the dilution series that meets the test's criterion for growth inhibition) in test [6] is 12.5 µg/mL (≈ 32.9 µM); in test [7], 25 µg/mL (≈ 65.9 µM); in test [1], 500 µg/mL (≈ 1320 µM); in test [2], 500 µg/mL (≈ 1320 µM); in [8], 12.5 µg/mL (≈ 32.9 µM); in test [3], > 1000 µg/mL. Also, the MIC in test [12] was 12.5 µg/mL (≈ 32.9 µM).

For `COc1cccc(NCn2nc(-c3sc(NC(C)=O)nc3C)oc2=S)c1`, the minimal inhibitory concentration (MIC) came to 500 µg/mL (≈ 1280 µM) in [6]; 500 µg/mL (≈ 1280 µM) in test [7]; 250 µg/mL (≈ 639 µM) in test [1]; 100 µg/mL (≈ 255 µM) in [2]; 500 µg/mL (≈ 1280 µM) in test [8]; 500 µg/mL (≈ 1280 µM) in [3]. Moreover, the MIC in test [12] is > 1000 µg/mL.

As to `CC(=O)Nc1nc(C)c(-c2nn(CNc3ccccc3F)c(=S)o2)s1`, the MIC in test [6] is 250 µg/mL (≈ 659 µM); in [7], 100 µg/mL (≈ 264 µM); in test [1], 500 µg/mL (≈ 1320 µM); in test [2] it was > 1000 µg/mL; in [8] it was 500 µg/mL (≈ 1320 µM); in [3], 500 µg/mL (≈ 1320 µM). Also, 250 µg/mL (≈ 659 µM) was the least that counted as inhibitory in test [12] (MIC).

`COc1ccc(NCn2nc(-c3sc(NC(C)=O)nc3C)oc2=S)cc1`: the IC50 in test [4] was determined as 98.6 µM. The Ratio in [13] and in test [14] was 2 throughout. Moreover, the MIC in test [6] is 500 µg/mL (≈ 1280 µM); in test [7], > 1000 µg/mL; in test [1], 25 µg/mL (≈ 63.9 µM); in test [2], 25 µg/mL (≈ 63.9 µM); in test [8], 500 µg/mL (≈ 1280 µM); in test [3] it was 62.5 µg/mL (≈ 160 µM). In test [12], this molecule returned an MIC of 500 µg/mL (≈ 1280 µM).

In the case of `COc1ccccc1NCn1nc(-c2sc(NC(C)=O)nc2C)oc1=S`, the MIC is 500 µg/mL (≈ 1280 µM) in test [6]; > 1000 µg/mL in test [7]; 500 µg/mL (≈ 1280 µM) in test [1]; 250 µg/mL (≈ 639 µM) in test [2]; 250 µg/mL (≈ 639 µM) in [8]; 250 µg/mL (≈ 639 µM) in test [3]. Further, the MIC in [12] is 500 µg/mL (≈ 1280 µM).

`CC(=O)Nc1nc(C)c(-c2nn(CNc3ccccc3[N+](=O)[O-])c(=S)o2)s1`: the MIC came to 500 µg/mL (≈ 1230 µM) in test [6]; 250 µg/mL (≈ 615 µM) in test [7]; 250 µg/mL (≈ 615 µM) in [1]; 500 µg/mL (≈ 1230 µM) in test [2]; 250 µg/mL (≈ 615 µM) in [8]; 500 µg/mL (≈ 1230 µM) in test [3]. Further, the minimum inhibitory concentration (MIC) in [12] came out at 100 µg/mL (≈ 246 µM).

For the molecule `CC(=O)Nc1nc(C)c(-c2nn(CNc3cccc(C)c3)c(=S)o2)s1`, the MIC in [6] amounted to 250 µg/mL (≈ 666 µM); in [7], 500 µg/mL (≈ 1330 µM); in test [1], 500 µg/mL (≈ 1330 µM); in [2], 500 µg/mL (≈ 1330 µM); in test [8], 500 µg/mL (≈ 1330 µM); in test [3], 500 µg/mL (≈ 1330 µM). The molecule further showed an MIC in test [12] of 500 µg/mL (≈ 1330 µM).

As for `CC(=O)Nc1nc(C)c(-c2nn(CNc3cccc([N+](=O)[O-])c3)c(=S)o2)s1`, the half-maximal inhibitory concentration (IC50) in test [4] is > 100 µM. Besides, the MIC in test [6] came out at 50 µg/mL (≈ 123 µM); in [7], 100 µg/mL (≈ 246 µM); in [1], 500 µg/mL (≈ 1230 µM); in test [2], 100 µg/mL (≈ 246 µM); in test [8], 50 µg/mL (≈ 123 µM); in [3] it was 250 µg/mL (≈ 615 µM). The molecule also displayed an MIC in test [12] of 50 µg/mL (≈ 123 µM).

For `CC(=O)Nc1nc(C)c(-c2nn(CNc3ccc(C)cc3)c(=S)o2)s1`, the minimum inhibitory concentration (MIC) in [6] was 500 µg/mL (≈ 1330 µM); in test [7] it was > 1000 µg/mL; in test [1], 500 µg/mL (≈ 1330 µM); in test [2], 250 µg/mL (≈ 666 µM); in test [8], > 1000 µg/mL; in test [3], 250 µg/mL (≈ 666 µM). In test [12], the MIC amounted to 500 µg/mL (≈ 1330 µM).

Consider `CC(=O)Nc1nc(C)c(-c2nn(CNc3ccccc3C)c(=S)o2)s1`, for which the minimum inhibitory concentration (MIC) worked out at 250 µg/mL (≈ 666 µM) in test [6]; 250 µg/mL (≈ 666 µM) in [7]; 500 µg/mL (≈ 1330 µM) in [1]; 500 µg/mL (≈ 1330 µM) in test [2]; 100 µg/mL (≈ 266 µM) in [8]; 250 µg/mL (≈ 666 µM) in [3]. In test [12], this molecule came in with a minimum inhibitory concentration (MIC) of 500 µg/mL (≈ 1330 µM).

Take `O=C(N[C@H](CO)[C@H](O)c1ccc([N+](=O)[O-])cc1)C(Cl)Cl` [CHLORAMPHENICOL]: the MIC in test [6], in test [7], in test [8] and in [12] was 50 µg/mL (≈ 155 µM) each time.

`CC(=O)Nc1nc(C)c(-c2nn(CNc3ccc([N+](=O)[O-])cc3)c(=S)o2)s1`: the IC50 in test [4] came to 96.5 µM. For the same molecule, the Ratio was determined as 2 in [5], 2 in test [9], 4 in test [10] and 4 in test [11]. Also, the MIC in test [6] was found to be 12.5 µg/mL (≈ 30.8 µM); in test [7] it was 25 µg/mL (≈ 61.5 µM); in test [1], 500 µg/mL (≈ 1230 µM); in test [2], 250 µg/mL (≈ 615 µM); in [8], 12.5 µg/mL (≈ 30.8 µM); in test [3], 100 µg/mL (≈ 246 µM). Further, the MIC in test [12] was 25 µg/mL (≈ 61.5 µM).

With `CC(=O)Nc1nc(C)c(-c2nn(CNc3cccc(F)c3)c(=S)o2)s1`, the 50% inhibitory concentration (IC50) in test [4] is > 100 µM. The MIC in [6] was 50 µg/mL (≈ 132 µM); in [7] it was 100 µg/mL (≈ 264 µM); in [1] it was 500 µg/mL (≈ 1320 µM); in test [2], 500 µg/mL (≈ 1320 µM); in test [8], 50 µg/mL (≈ 132 µM); in test [3] it was > 1000 µg/mL. Moreover, the MIC in [12] stood at 50 µg/mL (≈ 132 µM).

Source of the values: ChEMBL document CHEMBL2417451, “Synthesis, antimicrobial and cytotoxic activities of some novel thiazole clubbed 1,3,4-oxadiazoles” (Eur J Med Chem, 2013).
